According to ChEMBL document CHEMBL5108040, “N-1,2,3-Triazole-isatin derivatives: anti-proliferation effects and target identification in solid tumour cell lines” (RSC Med Chem, 2022):
Activity calls are given as the source filed them. The rule behind the calls is not given here.

Key:
MCF-10A [1] = experiment: Antiproliferative activity against human MCF-10A cells assessed as inhibition of cell growth incubated for 72 hrs by MTT assay; assay type: functional, cell-based
In short: (§1)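 MTT assay in human tumour lines SW480 (colon), A549 (lung adenocarcinoma), MCF7 and MDA-MB-231 (breast), in non-tumorigenic breast MCF10A, and in human embryonic kidney Hek293 as non-tumour reference. Compounds tested at several concentrations for 72 h; IC50 derived from dose-response and given as mean ± error. Cisplatin as reference.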

SW480 = experiment: Antiproliferative activity against human SW480 cells assessed as inhibition of cell growth incubated for 72 hrs by MTT assay; assay type: functional, cell-based; conditions: SW480, 72 h; in short: as §1
MDA-MB-231 [2] = experiment: Antiproliferative activity against human MDA-MB-231 cells assessed as inhibition of cell growth incubated for 72 hrs by MTT assay; assay type: functional, cell-based; conditions: MDA-MB-231, 72 h; in short: as §1
[3] = Cytotoxicity against HEK293 cells assessed as inhibition of cell growth incubated for 72 hrs by MTT assay; assay type: toxicity, cell-based; conditions: human; in short: as §1
A549 = experiment: Antiproliferative activity against human A549 cells assessed as inhibition of cell growth incubated for 72 hrs by MTT assay; assay type: functional, cell-based; conditions: A549, 72 h; in short: as §1
MCF7 [4] = experiment: Antiproliferative activity against human MCF7 cells assessed as inhibition of cell growth incubated for 72 hrs by MTT assay; assay type: functional, cell-based; conditions: MCF7, 72 h; in short: as §1
MCF-10A [5] = experiment: Downregulation of LYPLA2 gene expression in human MCF-10A cells at IC50 concentration incubated for 72 hrs by RT-PCR analysis; assay type: functional, cell-based
In short: (§2)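 mRNA levels measured by qPCR in MCF7, MDA-MB-231 and MCF10A breast cells after compound treatment, against DMSO-treated vehicle control. LYPLA2 expression given as a ratio to GAPDH. Statistics by Brown-Forsythe and Welch ANOVA with Dunnett T3 correction; p < 0.05 and p < 0.01 marked.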

MDA-MB-231 [6] = experiment: Downregulation of LYPLA2 gene expression in human MDA-MB-231 cells at IC50 concentration incubated for 72 hrs by RT-PCR analysis; assay type: functional, cell-based; in short: as §2
MCF7 [7] = experiment: Downregulation of EP300 gene expression in human MCF7 cells at IC50 concentration incubated for 72 hrs by RT-PCR analysis; assay type: functional, cell-based
MDA-MB-231 [8] = experiment: Downregulation of EP300 gene expression in human MDA-MB-231 cells at IC50 concentration incubated for 72 hrs by RT-PCR analysis; assay type: functional, cell-based
[9] = Antiproliferative activity against human SW182 cells assessed as inhibition of cell growth at 2.5 to 2 mM incubated for 24 hrs by MTT assay relative to control; assay type: functional; set-up: scale not given: the % may be the effect or the level left; conditions: dose 2.5-2 mM, at 2 to 2.5 mM
[10] = Antiproliferative activity against human H199 cells assessed as inhibition of cell growth at 2.5 to 2 mM incubated for 24 hrs by MTT assay relative to control; assay type: functional; set-up: scale not given: the % may be the effect or the level left; conditions: dose 2.5-2 mM, at 2 to 2.5 mM
MCF7 [11] = experiment: Downregulation of LYPLA2 gene expression in human MCF7 cells at IC50 concentration incubated for 72 hrs by RT-PCR analysis; assay type: functional, cell-based; in short: as §2

SMILES | IC50 (SW480) [µM] | IC50 at 72 h [3] [µM] | IC50 (A549) [µM] | other results
O=C1N(Cc2cn(Cc3ccccc3)nn2)c2ccccc2[C@@]1(O)c1ccc2ccccc2c1 | 9.9 | 12.4 | 28.3 | IC50 (MCF-10A [1]): 1.33 µM; IC50 (MDA-MB-231 [2]): 3.1 µM; IC50 (MCF7 [4]): 1.75 µM; Activity (MCF-10A [5]): Active; Activity (MDA-MB-231 [6]): Active
Cc1ccc2c(c1)C(=O)C(=O)N2Cc1cn(Cc2ccccc2)nn1 | 26.6 | 26.9 | 41.5 | IC50 (MCF-10A [1]): 1.54 µM; Activity (MCF7 [7]): Active; IC50 (MDA-MB-231 [2]): 2.4 µM; Activity (MDA-MB-231 [8]): Active; IC50 (MCF7 [4]): 1.5 µM
COc1ccc([C@@]2(O)C(=O)N(Cc3cn(Cc4ccccc4)nn3)c3ccccc32)cc1 | 36.6 | 38 | 95.9 | –
O=C1N(Cc2cn(Cc3ccccc3)nn2)c2ccccc2[C@]1(O)c1ccsc1 | 29.5 | 64 | > 100 | –
CC(C)[C@@H]1CC[C@@H](C)C[C@@H]1n1cc(CN2C(=O)C3(OCCO3)c3ccccc32)nn1 | > 100 | > 100 | > 100 | –
O=C1N(Cc2cn(Cc3ccccc3)nn2)c2ccccc2[C@]1(O)c1ccc(F)cc1 | 32.1 | 53.5 | 77.3 | –
O=C1N(Cc2cn(Cc3ccccc3)nn2)c2ccc(Br)cc2[C@@]1(O)c1ccccc1 | 18.9 | 87.3 | 29.3 | IC50 (MCF-10A [1]): 1.1 µM; IC50 (MDA-MB-231 [2]): 1.62 µM; IC50 (MCF7 [4]): 2.04 µM
O=C1N(Cc2cn(Cc3ccccc3)nn2)c2ccccc2[C@@]1(O)c1ccc(F)cc1 | 28.2 | 50.3 | 72.1 | –
O=C1N(Cc2cn(Cc3ccccc3)nn2)c2ccccc2[C@@]1(O)c1cccc(O)c1 | 31.8 | 33.7 | > 100 | –
Cc1ccc([C@]2(O)C(=O)N(Cc3cn(Cc4ccccc4)nn3)c3ccccc32)cc1 | > 100 | > 100 | > 100 | –
O=C1N(Cc2cn(Cc3ccccc3)nn2)c2ccccc2[C@]1(O)c1ccc2ccccc2c1 | 8.7 | 14 | 23.5 | –
O=C1N(Cc2cn(Cc3ccccc3)nn2)c2ccccc2[C@@]1(O)c1ccccc1 | 62.4 | > 100 | > 100 | –
O=C(Cn1cc(CN2C(=O)C(=O)c3ccccc32)nn1)Nc1nc2ccccc2s1 | – | – | – | Activity [9]: >50%; Activity [10]: >50%
CCCCn1cc(CN2C(=O)[C@@](O)(c3ccccc3)c3ccccc32)nn1 | > 100 | > 100 | > 100 | –
O=C1N(Cc2cn(Cc3ccccc3)nn2)c2ccccc2[C@]1(O)c1ccccc1 | 75.3 | > 100 | > 100 | –
Cc1ccc2nc(NC(=O)Cn3cc(CN4C(=O)C(=O)c5ccccc54)nn3)sc2c1 | – | – | – | Activity [9]: >50%; Activity [10]: >50%
O=C1N(Cc2cn(Cc3ccccc3)nn2)c2ccc(Br)cc2[C@]1(O)c1ccccc1 | 28.7 | 36.1 | 65.9 | IC50 (MCF-10A [1]): 1.02 µM; IC50 (MDA-MB-231 [2]): 1.41 µM; Activity (MCF7 [11]): Active; IC50 (MCF7 [4]): 1.49 µM; Activity (MDA-MB-231 [6]): Active
CC(C)[C@@H]1CC[C@@H](C)C[C@@H]1n1cc(CN2C(=O)C(=O)c3ccccc32)nn1 | 8.9 | 23.1 | 53.8 | IC50 (MCF-10A [1]): 1.08 µM; Activity (MCF7 [7]): Active; IC50 (MDA-MB-231 [2]): 1.79 µM; Activity (MDA-MB-231 [8]): Active; IC50 (MCF7 [4]): 1.34 µM
CCCCn1cc(CN2C(=O)[C@](O)(c3ccccc3)c3ccccc32)nn1 | > 100 | > 100 | > 100 | –
O=C1C(=O)N(Cc2cn(Cc3ccccc3)nn2)c2ccccc21 | 32.2 | 63.7 | 54.7 | IC50 (MCF-10A [1]): 1.8 µM; Activity (MCF7 [7]): Active; IC50 (MDA-MB-231 [2]): 2.95 µM; Activity (MDA-MB-231 [8]): Active; IC50 (MCF7 [4]): 1.39 µM
O=C1N(Cc2cn(Cc3ccccc3)nn2)c2ccccc2[C@@]1(O)c1ccsc1 | 62.5 | 46.4 | 98 | –
CS(=O)(=O)c1ccc2nc(NC(=O)Cn3cc(CN4C(=O)C(=O)c5ccccc54)nn3)sc2c1 | – | – | – | Activity [9]: >50%; Activity [10]: >50%
COc1ccc([C@]2(O)C(=O)N(Cc3cn(Cc4ccccc4)nn3)c3ccccc32)cc1 | 75.8 | > 100 | > 100 | –
